# Data published in ChEMBL document CHEMBL1142882, “Design, parallel synthesis and SAR of novel urotensin II receptor agonists” (Eur J Med Chem, 2007).
# Calls of active or inactive are those of the source. The rule behind the calls is not given here.
# How the values were obtained:
# Type in all cases: functional, cell-based
# [1] = molecular target: T1, Urotensin-2 receptor (Homo sapiens) (UniProt Q9UKP6); assay: Agonist activity at human urotensin-2 receptor transfected in NIH3T3 cells after 5 days by R-SAT assay relative to urotensin-2
# T1 sequence (whole entry): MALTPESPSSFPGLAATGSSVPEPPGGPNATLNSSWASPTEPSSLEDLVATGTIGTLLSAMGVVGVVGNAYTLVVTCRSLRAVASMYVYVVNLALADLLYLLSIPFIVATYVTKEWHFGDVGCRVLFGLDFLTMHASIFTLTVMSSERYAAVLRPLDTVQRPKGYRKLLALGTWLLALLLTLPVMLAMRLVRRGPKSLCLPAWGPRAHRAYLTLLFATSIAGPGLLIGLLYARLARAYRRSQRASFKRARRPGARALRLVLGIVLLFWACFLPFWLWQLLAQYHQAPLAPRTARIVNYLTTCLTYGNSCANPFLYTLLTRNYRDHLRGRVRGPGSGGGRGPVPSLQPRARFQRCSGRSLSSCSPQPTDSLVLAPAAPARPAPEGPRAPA
# Method in brief: (§1)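 NIH-3T3 cells grown to 80% confluence in DMEM with 10% bovine calf serum and 1% penicillin/streptomycin/glutamine, transfected 18 h with human UII receptor plus β-galactosidase marker, then trypsinized and frozen. Thawed batches were quality-checked with control compound, then incubated with compounds or reference ligands for five days in 5% CO₂. Reporter enzyme activity read at 420 nm.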
# [2] = molecular target: T2, Urotensin-2 receptor (Homo sapiens, UniProt Q9UKP6); assay: (§2) Agonist activity at human urotensin-2 receptor transfected in NIH3T3 cells after 5 days by R-SAT assay; method in brief: as §1
# T2 sequence (Q9UKP6 whole entry): T1 sequence (whole entry)
# [3] = molecular target: T1, Urotensin-2 receptor (Homo sapiens); assay: as §2; method in brief: as §1
Efficacy [1] [%],EC50 [2] [µM],SMILES,further results
107,,CN(C)CCC(NC(=O)CCc1ccccc1)c1ccc2ccccc2c1 (stereo not given),
40,,CN(C)CCC(NC(=O)Cc1ccc(C(F)(F)F)cc1)c1ccc2ccccc2c1 (stereo not given),
139,,CN(C)CCC(NC(=O)CCc1ccccc1)c1ccc(Cl)cc1 (stereo not given),
73,,Cc1ccc(C(CCN(C)C)NC(=O)CCc2ccccc2)cc1 (stereo not given),
121,,CN(C)CCC(NC(=O)Cc1ccccc1)c1ccc2ccccc2c1 (stereo not given),
75,0.372,CN(C)CCC(NC(=O)CCc1ccc(C(F)(F)F)cc1)c1ccc2ccccc2c1 (stereo not given),
65,,COc1ccc(CC(=O)NC(CCN(C)C)c2ccc(Cl)cc2)cc1 (stereo not given),
76,,CN(C)CCC(NC(=O)Cc1ccccc1)c1ccc(Cl)cc1 (stereo not given),
83,,Cc1ccc(C(CCN(C)C)NC(=O)Cc2ccccc2)cc1 (stereo not given),
115,,CN(C)CCC(NC(=O)C#Cc1ccccc1)c1ccc2ccccc2c1 (stereo not given),
117,0.135,CN(C)CCC(NC(=O)/C=C/c1ccc(C(F)(F)F)cc1)c1ccc2ccccc2c1 (stereo not given),
113,1.41,COc1ccc(CCC(=O)NC(CCN(C)C)c2ccc3ccccc3c2)cc1 (stereo not given),
106,0.38,COc1ccc(/C=C/C(=O)NC(CCN(C)C)c2ccc3ccccc3c2)cc1 (stereo not given),
53,,CN(C)CCC(NC(=O)Cc1ccc(C(F)(F)F)cc1)c1ccc(Cl)cc1 (stereo not given),
116,,CN(C)CCC(NC(=O)/C=C/c1ccccc1)c1ccc2ccccc2c1 (stereo not given),
62,,COc1ccc(CC(=O)NC(CCN(C)C)c2ccc(C)cc2)cc1 (stereo not given),

# The next lines start with the molecule.
SMILES,Efficacy [1] [%],EC50 [2] [µM],further results
Cc1ccc(C(CCN(C)C)NC(=O)CCc2ccc(C(F)(F)F)cc2)cc1 (stereo not given),60,,
Cc1ccc(C(CCN(C)C)NC(=O)/C=C/c2ccccc2)cc1 (stereo not given),97,1.55,
COc1ccc(/C=C/C(=O)NC(CCN(C)C)c2ccc(Cl)cc2)cc1 (stereo not given),99,0.513,
COc1ccc(CCC(=O)NC(CCN(C)C)c2ccc(C)cc2)cc1 (stereo not given),67,,
CN(C)CCC(NC(=O)/C=C/c1ccc(C(F)(F)F)cc1)c1ccc(Cl)cc1 (stereo not given),133,0.129,
Cc1ccc(C(CCN(C)C)NC(=O)/C=C/c2ccc(C(F)(F)F)cc2)cc1 (stereo not given),96,0.437,
Cc1ccc(C(CCN(C)C)NC(=O)Cc2ccc(C(F)(F)F)cc2)cc1 (stereo not given),25,,
CN(C)CCC(NC(=O)C#Cc1ccccc1)c1ccc(Cl)cc1 (stereo not given),124,,
COc1ccc(CCC(=O)NC(CCN(C)C)c2ccc(Cl)cc2)cc1 (stereo not given),101,,
Cc1ccc(C(CCN(C)C)NC(=O)C#Cc2ccccc2)cc1 (stereo not given),131,,
COc1ccc(/C=C/C(=O)NC(CCN(C)C)c2ccc(C)cc2)cc1 (stereo not given),79,2,
COc1ccc(CC(=O)NC(CCN(C)C)c2ccc3ccccc3c2)cc1 (stereo not given),,,Activity [3]: inactive; Activity [1]: inactive
CN(C)CCC(NC(=O)/C=C/c1ccccc1)c1ccc(Cl)cc1 (stereo not given),128,,
CN(C)CCC(NC(=O)CCc1ccc(C(F)(F)F)cc1)c1ccc(Cl)cc1 (stereo not given),73,,
